Results on 19 compounds are retold here after ChEMBL document CHEMBL3632506, “Esters of some non-steroidal anti-inflammatory drugs with cinnamyl alcohol are potent lipoxygenase inhibitors with enhanced anti-inflammatory activity” (Bioorg Med Chem Lett, 2015).

Series [1] in a line: Inhibition of soybean lipoxygenase assessed as reduction in conversion of sodium linoleate to 13-hydroperoxylinoleic acid up to 7 mins. The arrangement: species or system Glycine max.
The subject of series [2] is Rattus norvegicus. The experiment in a line: Antiinflammatory activity in rat assessed as reduction of carrageenan-induced paw oedema at 0.15 mmol/kg, ip administered 5 mins before carrageenan challenge measured after 3.5 hrs. The series is classed as functional. The method in brief: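 Rat carrageenan-induced paw oedema; compounds given ip at 0.15 mmol/kg body weight. Result expressed as percent inhibition of oedema relative to controls; mean of 6–8 animals; significance by Student's t test.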

Series [3] in a line: Antioxidant activity assessed as DPPH radical scavenging activity at 0.2 mM after 30 mins. The series is classed as physicochemical. The conditions noted are these: 0.5 h, 200 µM. (In general: The DPPH test is a chemical assay of radical scavenging.)
The subject of another series is Glycine max. The experiment in a line: Competitive inhibition of soybean lipoxygenase 1 mM of sodium linoleate assessed as reduction of 13-hydroperoxylinoleic acid formation up to 7 mins. Summed up: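 Soybean lipoxygenase run with linoleic acid at 1 mM, above the saturating substrate concentration, under the same conditions as the standard inhibition assay, to test for competitive inhibition.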

For series [4], the system named is Rattus norvegicus. The experiment in a line: Antidyslipidemic activity in rat Triton-WR1339-induced hyperlipidemic model assessed as reduction of plasma total cholesterol level at 0.15 mmol/kg, ip after 24 hrs. In kind it is functional. The arrangement: scale not given: the % may be the effect or the level left. The method in brief:
(§1)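 Hyperlipidemia induced in rats by tyloxapol 200 mg/kg ip; compounds given ip at 150 μmol/kg. Serum total cholesterol, triglycerides and LDL-cholesterol compared with hyperlipidemic controls. Groups of six to eight rats; significance by Student's t test.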

In series [5] the test system is Rattus norvegicus. Briefly: Antidyslipidemic activity in rat Triton-WR1339-induced hyperlipidemic model assessed as reduction of plasma triglyceride level at 0.15 mmol/kg, ip after 24 hrs. The series is classed as functional. Also noted: scale not given: the % may be the effect or the level left. The method in brief:
as §1

Series [6] relates to Rattus norvegicus. The experiment in a line: Antidyslipidemic activity in rat Triton-WR1339-induced hyperlipidemic model assessed as reduction of plasma low density lipoprotein cholesterol level at 0.15 mmol/kg, ip after 24 hrs. The series is classed as functional. The arrangement: scale not given: the % may be the effect or the level left. The method in brief: as §1
The subject of a further series is Liver. The experiment in a line: Antioxidant activity in rat hepatic microsomal membrane assessed as inhibition of ferrous ascorbate-induced lipid peroxidation after 45 mins by spectrophotometric analysis. In kind it is functional, cell membranes.
The test system of series [7] is Rattus norvegicus. Briefly: Antiinflammatory activity in rat assessed as reduction of carrageenan-induced paw oedema at 0.30 mmol/kg, ip administered 5 mins before carrageenan challenge measured after 3.5 hrs. In kind it is functional. (Carrageenan injected into the paw causes an acute inflammation.)

Active and inactive are the calls of the source. No cut-off for these calls is given here.

For `CC(Cc1ccc(O)c(O)c1)C(C)Cc1ccc(O)c(O)c1` (stereo unspecified) [NORDIHYDROGUAIARETIC ACID], the IC50 in series [1] came to 1.3 µM.
Regarding `Cc1c(Cl)cccc1Nc1ccccc1C(=O)O` [TOLFENAMIC ACID], in the series on Rattus norvegicus [2], the inhibition in vivo at 150 µmol/kg came to 24%.
Consider `O=C(Cc1ccccc1Nc1c(Cl)cccc1Cl)OC/C=C/c1ccccc1`, for which the Activity result in [3] was “Not Active”; in the series with Rattus norvegicus [4], 78.4%; in the series on Rattus norvegicus [5], 71.6%; in the series on Rattus norvegicus [6], 76.8%. Also, the IC50 in series [1] turned out to be 78 µM. Further, the inhibition in vivo at 150 µmol/kg with Rattus norvegicus [2] worked out at 53%. The inhibition result in the series with Glycine max and in the series on Liver was “inactive” in each case.
As to `Cc1cccc(Nc2ccccc2C(=O)OC/C=C/c2ccccc2)c1C`, the Activity entry in series [3] is listed as “Not Active”. Moreover, in series [1], the IC50 was found to be 38 µM. In the series on Rattus norvegicus [2], the inhibition in vivo at 150 µmol/kg was found to be 62%. The inhibition entry in the series with Glycine max and in the series on Liver was “inactive” each time.
Turning to `O=C(Cc1c[nH]c2ccccc12)OC/C=C/c1ccccc1`, in [3], the Activity entry was “Not Active”. For the same compound, in series [1], the IC50 amounted to 116 µM. Moreover, the inhibition in vivo at 150 µmol/kg with Rattus norvegicus [2] is 33%. Moreover, the inhibition entry in the series with Glycine max and with Liver was “inactive” each time.
For the compound `OC/C=C/c1ccccc1` [CINNAMIC ALCOHOL], in series [1], the IC50 was determined as 250 µM. In the series with Rattus norvegicus [2], the inhibition in vivo at 150 µmol/kg was determined as 13%.
Take `CC(C(=O)OC/C=C/c1ccccc1)c1cccc(C(=O)c2ccccc2)c1` (stereo unspecified): the Activity entry in series [3] was “Not Active”. Moreover, the IC50 in series [1] amounted to 22.5 µM. Further, the inhibition in vivo at 150 µmol/kg with Rattus norvegicus [2] was 55%. Also, the inhibition result in the series with Glycine max and with Liver was “inactive” in each case.
Regarding `COc1ccc2cc([C@H](C)C(=O)OC/C=C/c3ccccc3)ccc2c1`, the Activity entry in [3] is reported as “Not Active”. Besides, in series [1], the concentration for half-maximal inhibition (IC50) worked out at 40.5 µM. Further, the inhibition in vivo at 150 µmol/kg in the series on Rattus norvegicus [2] is 60%. Also, the inhibition result in the series with Glycine max and in the series with Liver was “inactive” each time.
Turning to `O=C(OC/C=C/c1ccccc1)c1ccccc1Nc1cccc(C(F)(F)F)c1`, the Activity result in series [3] was “Not Active”; with Rattus norvegicus [4], 48.4%; in the series with Rattus norvegicus [5], 50.1%; in the series with Rattus norvegicus [6], 65.1%. In addition, the IC50 in [1] was found to be 9 µM. For the same compound, the inhibition in vivo at 150 µmol/kg in the series on Rattus norvegicus [2] is 48%. The inhibition entry in the series on Glycine max and in the series with Liver was “inactive” in each case.
`O=C(CCCCC1CCSS1)OC/C=C/c1ccccc1` (stereo unspecified): in series [3], the Activity result was “Not Active”. Moreover, in [1], the IC50 worked out at 11.3 µM. Moreover, the inhibition in vivo at 150 µmol/kg with Rattus norvegicus [2] amounted to 48%. The inhibition in vivo at 300 µmol/kg with Rattus norvegicus [7] was determined as 57%. The inhibition result in the series with Glycine max and with Liver was “inactive” in each case.
With `O=C(O)c1ccccc1Nc1cccc(C(F)(F)F)c1` [FLUFENAMIC ACID], in the series on Rattus norvegicus [2], the inhibition in vivo at 150 µmol/kg amounted to 19%.
Still for that read-out and setting: in the case of `O=C(O)Cc1ccccc1Nc1c(Cl)cccc1Cl` [DICLOFENAC] it was 37%.
On to `CC(C)Cc1ccc(C(C)C(=O)OC/C=C/c2ccccc2)cc1` (stereo unspecified), for which the Activity result was “Not Active” in series [3], 53.3% in the series with Rattus norvegicus [4], 77.5% in the series with Rattus norvegicus [5] and 75% with Rattus norvegicus [6]. Besides, the half-inhibitory concentration (IC50) in [1] is 6.7 µM. The inhibition in vivo at 150 µmol/kg in the series with Rattus norvegicus [2] is 46%. Besides, the inhibition in vivo at 300 µmol/kg in the series on Rattus norvegicus [7] is 68%. Also, the inhibition result with Glycine max and in the series with Liver was “inactive” in each case.
`CC(C)Cc1ccc(C(C)C(=O)O)cc1` (stereo unspecified) [IBUPROFEN]: the inhibition in vivo at 150 µmol/kg in the series on Rattus norvegicus [2] turned out to be 36%.
As to `Cc1c(Cl)cccc1Nc1ccccc1C(=O)OC/C=C/c1ccccc1`, in series [3], the Activity entry is reported as “Not Active”. Besides, the IC50 in [1] amounted to 9.6 µM. In the series with Rattus norvegicus [2], the inhibition in vivo at 150 µmol/kg amounted to 42%. Moreover, the inhibition entry in the series with Glycine max and with Liver was “inactive” in each case.
For `COc1ccc2c(c1)c(CC(=O)OC/C=C/c1ccccc1)c(C)n2C(=O)c1ccc(Cl)cc1`, in [3], the Activity entry is on record as “Not Active”. Moreover, the IC50 in series [1] was found to be 9 µM. Besides, in the series on Rattus norvegicus [2], the inhibition in vivo at 150 µmol/kg came out at 56%. The inhibition entry with Glycine max and in the series with Liver was “inactive” throughout.
As to `COc1ccc2c(c1)c(CC(=O)O)c(C)n2C(=O)c1ccc(Cl)cc1` [INDOMETHACIN], the inhibition in vivo at 150 µmol/kg with Rattus norvegicus [2] was found to be 42%.
`Cc1cccc(Nc2ccccc2C(=O)O)c1C` [MEFENAMIC ACID]: the inhibition in vivo at 150 µmol/kg with Rattus norvegicus [2] turned out to be 44%.
Still for that read-out and setting: in the case of `COc1ccc2cc([C@H](C)C(=O)O)ccc2c1` [NAPROXEN] it was 11%.

In general, IC50 refers to the point on the concentration scale where inhibition reaches its midpoint. The inhibition in vivo is how much of the control response was suppressed.
